Test results: ChEMBL document CHEMBL1124223, “1-Substituted 7-[3-[(ethylamino)methyl]-1-pyrrolidinyl]-6,8- difluoro-1,4-dihydro-4-oxo-3-quinolinecarboxylic acids. New quantitative structure-activity relationships at N1 for the quinolone antibacterials” (1988)
Values after ≈ are worked out from the molar mass of the structure shown.

Legend:
Enterobacter cloacae = experiment: Minimum inhibitory concentration against Enterobacter cloacae. (MA2446).; assay type: functional
Escherichia coli [1] = experiment: Minimum inhibitory concentration against Escherichia coli (H560); assay type: functional
In short: (§1)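 MICs were determined by standard microtitration against a panel of 11 bacterial strains. Aqueous stock solutions were prepared with 0.1 N sodium or potassium hydroxide.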

Streptococcus pyogenes = experiment: Minimum inhibitory concentration against Streptococcus pyogenes (C203).; assay type: functional; in short: as §1
Enterobacter = experiment: Minimum inhibitory concentration against gram-negative enterobacteriaceae.; assay type: functional
In short: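 This value is the geometric mean of microtitration MICs for the Gram-negative Enterobacteriaceae strains in the 11-organism panel. Aqueous stocks were prepared in 0.1 N sodium or potassium hydroxide.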

Klebsiella pneumoniae = experiment: Minimum inhibitory concentration against Klebsiella pneumoniae (MGH-2); assay type: functional; in short: as §1
Escherichia coli [2] = experiment: Minimum inhibitory concentration against Escherichia coli (vogel); assay type: functional; in short: as §1
Staphylococcus aureus [3] = experiment: Minimum inhibitory concentration against Staphylococcus aureus (H-228).; assay type: functional; in short: as §1
Streptococcus pneumoniae = experiment: Minimum inhibitory concentration against Streptococcus pneumoniae (SV-1).; assay type: functional; in short: as §1
Providencia rettgeri = experiment: Minimum inhibitory concentration against Providencia rettgeri. (M1771); assay type: functional; in short: as §1
Pseudomonas aeruginosa = experiment: Minimum inhibitory concentration against Pseudomonas aeruginosa. (UI-18); assay type: functional; in short: as §1
[4] = target: DNA gyrase (Escherichia coli) (UniProt P0AES6+P0AES4); experiment: Concentration required for 50% inhibition of gyrase.; assay type: protein-complex assay
In short: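 DNA gyrase inhibition: the drug concentration (µg/mL) giving 50% inhibition (I50) was recorded, along with the lowest concentration inducing gyrase-mediated DNA cleavage. Data come from duplicate experiments with ±50% reproducibility.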

Staphylococcus aureus [5] = experiment: Minimum inhibitory concentration against Staphylococcus aureus (UC76).; assay type: functional; in short: as §1
Enterococcus faecalis = experiment: Minimum inhibitory concentration against Streptococcus faecalis (MGH-2).; assay type: functional; in short: as §1
Mus musculus [6] = experiment: In vivo activity against Pseudomonas aeruginosa (po); assay type: functional; settings: read-out: PD50
In short: (§2)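 Median protective dose (PD50, mg/kg) measured in acute, lethal, systemic infections in female Charles River CD-1 mice. A single dose of compound was given at the time of bacterial challenge. Aqueous stock solutions were made with 0.1 N sodium or potassium hydroxide.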

Mus musculus [7] = experiment: In vivo activity against Streptococcus pneumoniae (po); assay type: functional; settings: read-out: PD50; in short: as §2
Mus musculus [8] = experiment: In vivo activity against Streptococcus pyogenes (sc); assay type: functional; settings: read-out: PD50; in short: as §2
Mus musculus [9] = experiment: In vivo activity against Escherichia coli (sc); assay type: functional; settings: read-out: PD50; in short: as §2
Mus musculus [10] = experiment: In vivo activity against Streptococcus pyogenes (po); assay type: functional; settings: read-out: PD50; in short: as §2
Mus musculus [11] = experiment: In vivo activity against Escherichia coli (po); assay type: functional; settings: read-out: PD50; in short: as §2
Mus musculus [12] = experiment: In vivo activity against Pseudomonas aeruginosa (sc); assay type: functional; settings: read-out: PD50; in short: as §2
Mus musculus [13] = experiment: In vivo activity against Streptococcus pneumoniae (sc); assay type: functional; settings: read-out: PD50; in short: as §2

Compound | MIC (Enterobacter cloacae) | MIC (Escherichia coli [1]) | MIC (Streptococcus pyogenes) | MIC (Enterobacter) | MIC (Klebsiella pneumoniae) | MIC (Escherichia coli [2]) | MIC (Staphylococcus aureus [3]) | MIC (Streptococcus pneumoniae) | MIC (Providencia rettgeri) | MIC (Pseudomonas aeruginosa) | IC50 [4] | MIC (Staphylococcus aureus [5]) | MIC (Enterococcus faecalis) | also measured
CCNCC1CCN(c2c(F)cc3c(=O)c(C(=O)O)cn(-c4ccc(F)cc4)c3c2F)C1 (stereo not given) | 0.8 µg/mL (≈ 1.8 µM) | 0.1 µg/mL (≈ 0.224 µM) | 0.4 µg/mL (≈ 0.898 µM) | 0.7 µg/mL (≈ 1.57 µM) | 1.6 µg/mL (≈ 3.59 µM) | 0.8 µg/mL (≈ 1.8 µM) | 0.1 µg/mL (≈ 0.224 µM) | 0.4 µg/mL (≈ 0.898 µM) | 1.6 µg/mL (≈ 3.59 µM) | 1.6 µg/mL (≈ 3.59 µM) | 14 µg/mL (≈ 31.4 µM) | 0.2 µg/mL (≈ 0.449 µM) | 0.2 µg/mL (≈ 0.449 µM) | –
CCNCC1CCN(c2c(F)cc3c(=O)c(C(=O)O)cn(C4(C)CC4)c3c2F)C1 (stereo not given) | 3.1 µg/mL (≈ 7.65 µM) | 1.6 µg/mL (≈ 3.95 µM) | 0.8 µg/mL (≈ 1.97 µM) | 1.38 µg/mL (≈ 3.4 µM) | 0.8 µg/mL (≈ 1.97 µM) | 0.8 µg/mL (≈ 1.97 µM) | 0.4 µg/mL (≈ 0.987 µM) | 0.8 µg/mL (≈ 1.97 µM) | 1.6 µg/mL (≈ 3.95 µM) | 3.1 µg/mL (≈ 7.65 µM) | 6.3 µg/mL (≈ 15.5 µM) | 0.1 µg/mL (≈ 0.247 µM) | 0.2 µg/mL (≈ 0.493 µM) | –
CCNCC1CCN(c2c(F)cc3c(=O)c(C(=O)O)cn(C4CCCC4)c3c2F)C1 (stereo not given) | 6.3 µg/mL (≈ 15 µM) | 0.8 µg/mL (≈ 1.91 µM) | 0.4 µg/mL (≈ 0.954 µM) | 3.6 µg/mL (≈ 8.58 µM) | 3.1 µg/mL (≈ 7.39 µM) | 3.1 µg/mL (≈ 7.39 µM) | 0.4 µg/mL (≈ 0.954 µM) | 0.2 µg/mL (≈ 0.477 µM) | 12.5 µg/mL (≈ 29.8 µM) | 12.5 µg/mL (≈ 29.8 µM) | 28 µg/mL (≈ 66.8 µM) | 0.1 µg/mL (≈ 0.238 µM) | 0.4 µg/mL (≈ 0.954 µM) | –
CCNCC1CCN(c2c(F)cc3c(=O)c(C(=O)O)cn(C4CCC4)c3c2F)C1 (stereo not given) | 0.4 µg/mL (≈ 0.987 µM) | 0.1 µg/mL (≈ 0.247 µM) | 0.2 µg/mL (≈ 0.493 µM) | 0.4 µg/mL (≈ 0.987 µM) | 0.4 µg/mL (≈ 0.987 µM) | 0.2 µg/mL (≈ 0.493 µM) | 0.1 µg/mL (≈ 0.247 µM) | 0.1 µg/mL (≈ 0.247 µM) | 3.1 µg/mL (≈ 7.65 µM) | 3.1 µg/mL (≈ 7.65 µM) | 26 µg/mL (≈ 64.1 µM) | 0.05 µg/mL (≈ 0.123 µM) | 0.2 µg/mL (≈ 0.493 µM) | –
CCNCC1CCN(c2c(F)cc3c(=O)c(C(=O)O)cn(C4CC4C)c3c2F)C1 (stereo not given) | 1.6 µg/mL (≈ 3.95 µM) | 0.8 µg/mL (≈ 1.97 µM) | 0.8 µg/mL (≈ 1.97 µM) | 1.59 µg/mL (≈ 3.92 µM) | 1.6 µg/mL (≈ 3.95 µM) | 0.8 µg/mL (≈ 1.97 µM) | 0.8 µg/mL (≈ 1.97 µM) | 0.8 µg/mL (≈ 1.97 µM) | 6.3 µg/mL (≈ 15.5 µM) | 6.3 µg/mL (≈ 15.5 µM) | 13 µg/mL (≈ 32.1 µM) | 0.2 µg/mL (≈ 0.493 µM) | 0.4 µg/mL (≈ 0.987 µM) | –
CN1CCN(c2cc3c(cc2F)c(=O)c(C(=O)O)cn3-c2ccc(F)cc2)CC1 [DIFLOXACIN] | 0.8 µg/mL (≈ 2 µM) | 0.05 µg/mL (≈ 0.125 µM) | 1.6 µg/mL (≈ 4.01 µM) | 0.4 µg/mL (≈ 1 µM) | 0.4 µg/mL (≈ 1 µM) | 0.4 µg/mL (≈ 1 µM) | 1.6 µg/mL (≈ 4.01 µM) | 1.6 µg/mL (≈ 4.01 µM) | 1.6 µg/mL (≈ 4.01 µM) | 0.8 µg/mL (≈ 2 µM) | – | 0.4 µg/mL (≈ 1 µM) | 3.1 µg/mL (≈ 7.76 µM) | ED50 (Mus musculus [6]): 14 mg/kg; ED50 (Mus musculus [7]): 16 mg/kg; ED50 (Mus musculus [8]): 7 mg/kg; ED50 (Mus musculus [9]): 2 mg/kg; ED50 (Mus musculus [10]): 7 mg/kg; ED50 (Mus musculus [11]): 2 mg/kg; ED50 (Mus musculus [12]): 14 mg/kg; ED50 (Mus musculus [13]): 13 mg/kg
CCNCC1CCN(c2c(F)cc3c(=O)c(C(=O)O)cn(-c4nccs4)c3c2F)C1 (stereo not given) | 1.6 µg/mL (≈ 3.68 µM) | 3.1 µg/mL (≈ 7.14 µM) | 6.3 µg/mL (≈ 14.5 µM) | 3.14 µg/mL (≈ 7.23 µM) | 3.1 µg/mL (≈ 7.14 µM) | 1.6 µg/mL (≈ 3.68 µM) | 25 µg/mL (≈ 57.5 µM) | 12.5 µg/mL (≈ 28.8 µM) | 12.5 µg/mL (≈ 28.8 µM) | 25 µg/mL (≈ 57.5 µM) | 30 µg/mL (≈ 69 µM) | 1.6 µg/mL (≈ 3.68 µM) | 6.3 µg/mL (≈ 14.5 µM) | –

Continued, in another order:

MIC (Enterobacter cloacae) | MIC (Escherichia coli [1]) | MIC (Streptococcus pyogenes) | MIC (Enterobacter) | MIC (Klebsiella pneumoniae) | MIC (Escherichia coli [2]) | MIC (Staphylococcus aureus [3]) | MIC (Streptococcus pneumoniae) | MIC (Providencia rettgeri) | MIC (Pseudomonas aeruginosa) | IC50 [4] | MIC (Staphylococcus aureus [5]) | MIC (Enterococcus faecalis) | Compound | also measured
0.2 µg/mL (≈ 0.53 µM) | 0.1 µg/mL (≈ 0.265 µM) | 0.1 µg/mL (≈ 0.265 µM) | 0.3 µg/mL (≈ 0.795 µM) | 0.4 µg/mL (≈ 1.06 µM) | 0.2 µg/mL (≈ 0.53 µM) | 0.4 µg/mL (≈ 1.06 µM) | 0.2 µg/mL (≈ 0.53 µM) | 1.6 µg/mL (≈ 4.24 µM) | 1.6 µg/mL (≈ 4.24 µM) | 2.9 µg/mL (≈ 7.68 µM) | 0.1 µg/mL (≈ 0.265 µM) | 0.4 µg/mL (≈ 1.06 µM) | C=Cn1cc(C(=O)O)c(=O)c2cc(F)c(N3CCC(CNCC)C3)c(F)c21 (stereo not given) | –
1.6 µg/mL (≈ 4.38 µM) | 0.1 µg/mL (≈ 0.274 µM) | 0.4 µg/mL (≈ 1.09 µM) | 0.53 µg/mL (≈ 1.45 µM) | 0.4 µg/mL (≈ 1.09 µM) | 0.4 µg/mL (≈ 1.09 µM) | 1.6 µg/mL (≈ 4.38 µM) | 0.4 µg/mL (≈ 1.09 µM) | 1.6 µg/mL (≈ 4.38 µM) | 1.6 µg/mL (≈ 4.38 µM) | 7.5 µg/mL (≈ 20.5 µM) | 0.2 µg/mL (≈ 0.547 µM) | 1.6 µg/mL (≈ 4.38 µM) | CCNCC1CCN(c2c(F)cc3c(=O)c(C(=O)O)cn(C)c3c2F)C1 (stereo not given) | –
1.6 µg/mL (≈ 3.69 µM) | 0.4 µg/mL (≈ 0.923 µM) | 0.4 µg/mL (≈ 0.923 µM) | 1.05 µg/mL (≈ 2.42 µM) | 0.8 µg/mL (≈ 1.85 µM) | 0.8 µg/mL (≈ 1.85 µM) | 0.4 µg/mL (≈ 0.923 µM) | 0.4 µg/mL (≈ 0.923 µM) | 3.1 µg/mL (≈ 7.15 µM) | 6.3 µg/mL (≈ 14.5 µM) | 26 µg/mL (≈ 60 µM) | 0.1 µg/mL (≈ 0.231 µM) | 0.2 µg/mL (≈ 0.461 µM) | CCNCC1CCN(c2c(F)cc3c(=O)c(C(=O)O)cn(CC(F)(F)F)c3c2F)C1 (stereo not given) | –
0.2 µg/mL (≈ 0.503 µM) | 0.1 µg/mL (≈ 0.252 µM) | 0.1 µg/mL (≈ 0.252 µM) | 0.23 µg/mL (≈ 0.579 µM) | 0.4 µg/mL (≈ 1.01 µM) | 0.1 µg/mL (≈ 0.252 µM) | 0.4 µg/mL (≈ 1.01 µM) | 0.1 µg/mL (≈ 0.252 µM) | 0.8 µg/mL (≈ 2.01 µM) | 1.6 µg/mL (≈ 4.03 µM) | 7.5 µg/mL (≈ 18.9 µM) | 0.1 µg/mL (≈ 0.252 µM) | 0.2 µg/mL (≈ 0.503 µM) | CCNCC1CCN(c2c(F)cc3c(=O)c(C(=O)O)cn(CCF)c3c2F)C1 (stereo not given) | –
